From ChEMBL document CHEMBL1121537, “Anticoccidial derivatives of 6-azauracil. 3. Synthesis, high activity, and short plasma half-life of 1-phenyl-6-azauracils containing sulfonamide substituents” (J Med Chem, 1980)

What was measured:
[1] = species on record: Gallus gallus; assay: Minimum effective concentration required to prevent formation of detectable lesions in Eimeria tenella infected leghorn cockerels; Value ranges from 60-120; assay type: functional
In short: (§1)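 Leghorn cockerels infected with Eimeria tenella, screened by a modified version of a published screening method. The minimum effective concentration, in ppm, is the lowest level that prevents detectable lesions.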

[2] = test system: Eimeria tenella; assay: Minimum effective concentration required to prevent formation of detectable lesions in Eimeria tenella infected leghorn cockerels.; assay type: functional; settings: read-out: MEC; in short: as §1
[3] = test system: Eimeria acervulina; assay: The compound was evaluated for the variations in the vulnerability to Eimeria acervulina; assay type: functional; settings: read-out: MEC
[4] = test system: Eimeria tenella; assay: The compound was evaluated for the variations in the vulnerability to Eimeria tenella; assay type: functional; settings: read-out: MEC
[5] = species on record: Gallus gallus; assay: The compound was evaluate for the minimum amount required to prevent formation of detectable disease lesions against Eimeria tenella infections.; assay type: functional; in short: as §1
[6] = Half life in plasma of older birds; assay type: ADME, organism-based, Gallus gallus; settings: chicken
In short: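 Plasma half-life in older birds, about 9-10 weeks old, determined by a previously described method.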

[7] = test system: Gallus gallus; assay: Plasma level measured 3h after oral administration of 4-5 mg/kg body weight in older birds; assay type: functional, organism-based
In short: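 Older birds, about 9-10 weeks old, given 4-5 mg/kg body weight orally; drug level in plasma measured 3 h after dosing, in mcg/mL.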

[8] = Half life in plasma of young cockerels; assay type: ADME, organism-based, Gallus gallus; settings: male, chicken
In short: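 Plasma half-life in young cockerels, about 10 days old, determined by a previously described method.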

[9] = test system: Gallus gallus; assay: Plasma level measured 3h after oral administration of 4-5 mg/kg body weight in young cockerels; assay type: functional, organism-based
In short: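 Young cockerels, about 10 days old, given 4-5 mg/kg body weight orally; drug level in plasma measured 3 h after dosing, in mcg/mL.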

[10] = test system: Eimeria maxima; assay: The compound was evaluated for the variations in the vulnerability to Eimeria maxima; assay type: functional; settings: read-out: MEC
[11] = test system: Eimeria tenella; assay: The compound was evaluated for the variations in the vulnerability to Eimeria tenella,; assay type: functional; settings: read-out: MEC
[12] = test system: Eimeria acervulina; assay: The compound was evaluated for the variations in the vulnerability to Eimeria acervulina; value ranges from 15-30; assay type: functional; settings: read-out: MEC
[13] = test system: Eimeria brunetti; assay: The compound was evaluated for the variations in the vulnerability to Eimeria brunetti; assay type: functional; settings: read-out: MEC
[14] = test system: Eimeria necatrix; assay: The compound was evaluated for the variations in the vulnerability to Eimeria necatrix; assay type: functional; settings: read-out: MEC
[15] = species on record: Gallus gallus; assay: Minimum effective concentration required to prevent formation of detectable lesions in Eimeria tenella infected leghorn cockerels; value ranges from 15 to 30; assay type: functional; in short: as §1
[16] = species on record: Gallus gallus; assay: Minimum effective concentration required to prevent formation of detectable lesions in Eimeria tenella infected leghorn cockerels; assay type: functional; in short: as §1

SMILES	minimal effective concentration [2] [µg/mL]	also measured
CN(Cc1ccccc1)S(=O)(=O)c1ccc(-n2ncc(=O)[nH]c2=O)cc1Cl	–	MEC [1]: 60 p.p.m.
CCOC(=O)N1CCN(S(=O)(=O)c2ccc(-n3ncc(=O)[nH]c3=O)cc2Cl)CC1	> 250	–
O=c1cnn(-c2ccc(S(=O)(=O)N3CCCCC3)cc2)c(=O)[nH]1	250	–
O=c1cnn(-c2cc(Cl)c(S(=O)(=O)N3CCOCC3)c(Cl)c2)c(=O)[nH]1	–	minimal effective concentration [3]: 30 µg/mL; minimal effective concentration [4]: 15 µg/mL; MEC [5]: 30 p.p.m.
CCCN(C)S(=O)(=O)c1c(C)cc(-n2ncc(=O)[nH]c2=O)cc1C	120	–
O=c1cnn(-c2ccc(S(=O)(=O)N3CCOCC3)cc2)c(=O)[nH]1	> 250	–
CCCCN(CC#N)S(=O)(=O)c1ccc(-n2ncc(=O)[nH]c2=O)cc1Cl	> 120	–
COCCN(CCOC)S(=O)(=O)c1c(C)cc(-n2ncc(=O)[nH]c2=O)cc1C	250	–
O=c1cnn(-c2ccc(S(=O)(=O)N3CCCC3)c(Cl)c2)c(=O)[nH]1	250	–
C=CCN(CC=C)S(=O)(=O)c1ccc(-n2ncc(=O)[nH]c2=O)cc1Cl	250	–
Cc1cc(-n2ncc(=O)[nH]c2=O)cc(C)c1S(=O)(=O)N(C)Cc1ccccc1	60	–
Cc1cc(Cl)cc(-n2ncc(=O)[nH]c2=O)c1	15	half-life [6]: 20 h; Plasma level [7]: 21.7 µg/mL
O=c1cnn(-c2ccc(S(=O)(=O)Nc3cccc(Cl)c3)c(Cl)c2)c(=O)[nH]1	> 500	–
COc1c(Cl)cc(-n2ncc(=O)[nH]c2=O)cc1Cl	250	half-life [8]: 2 h
CN(Cc1ccc(Cl)cc1)S(=O)(=O)c1ccc(-n2ncc(=O)[nH]c2=O)cc1Cl	500	–
O=c1cnn(-c2ccc(S(=O)(=O)Cl)cc2)c(=O)[nH]1	> 250	–
Cc1cc(-n2ncc(=O)[nH]c2=O)cc(C)c1S(=O)(=O)Cl	250	–
CCCN(C)S(=O)(=O)c1ccc(-n2ncc(=O)[nH]c2=O)cc1Cl	250	–
Cc1cc(C)cc(-n2ncc(=O)[nH]c2=O)c1	30	half-life [6]: 12 h; Plasma level [9]: 8.1 µg/mL; half-life [8]: 6 h; Plasma level [7]: 22.4 µg/mL
CCN(CC)S(=O)(=O)c1c(C)cc(-n2ncc(=O)[nH]c2=O)cc1Cl	250	–
CCCN(CCC)S(=O)(=O)c1ccc(-n2ncc(=O)[nH]c2=O)cc1Cl	> 250	–
O=c1cnn(-c2cc(Cl)c(N3CCOCC3)c(Cl)c2)c(=O)[nH]1	–	minimal effective concentration [10]: 15 µg/mL; minimal effective concentration [11]: 15 µg/mL; minimal effective concentration [12]: 30 µg/mL; MEC [5]: 15 p.p.m.

SMILES	minimal effective concentration [2] [µg/mL]	also measured
CCN(C(C)C)S(=O)(=O)c1ccc(-n2ncc(=O)[nH]c2=O)cc1C	500	–
O=c1cnn(-c2ccc(S(=O)(=O)N3CCC(Cc4ccccc4)CC3)c(Cl)c2)c(=O)[nH]1	> 250	–
O=c1cnn(-c2ccc(S(=O)(=O)N(Cc3ccccc3)Cc3ccccc3)c(Cl)c2)c(=O)[nH]1	> 250	–
O=c1cnn(-c2ccccc2)c(=O)[nH]1	500	half-life [8]: 8 h
O=c1cnn(-c2ccc(S(=O)(=O)NCc3ccccc3Cl)c(Cl)c2)c(=O)[nH]1	> 250	–
CN(CCO)S(=O)(=O)c1ccc(-n2ncc(=O)[nH]c2=O)cc1Cl	> 120	–
C=CCN(C)S(=O)(=O)c1ccc(-n2ncc(=O)[nH]c2=O)cc1Cl	60	–
O=c1cnn(-c2cc(Br)c(S(=O)(=O)N3CCOCC3)c(Br)c2)c(=O)[nH]1	> 30	–
Cc1cc(-n2ncc(=O)[nH]c2=O)cc(Cl)c1S(=O)(=O)N1CCSCC1	120	–
O=c1cnn(-c2ccc(S(=O)(=O)Nc3c(F)c(F)c(F)c(F)c3F)c(Cl)c2)c(=O)[nH]1	> 60	–
O=c1cnn(-c2cc(Cl)cc(Cl)c2)c(=O)[nH]1	4	half-life [6]: 150 h; Plasma level [9]: 14.5 µg/mL; half-life [8]: 56 h; Plasma level [7]: 24.3 µg/mL
Cc1cc(-n2ncc(=O)[nH]c2=O)cc(C)c1S(=O)(=O)N1CCOCC1	15	minimal effective concentration [13]: 30 µg/mL; minimal effective concentration [14]: 15 µg/mL; minimal effective concentration [3]: 50 µg/mL; Plasma level [9]: 0.95 µg/mL; half-life [8]: 1.5 h; minimal effective concentration [4]: 15 µg/mL
O=c1cnn(-c2cccc(Cl)c2)c(=O)[nH]1	120	–
O=c1cnn(-c2ccc(S(=O)(=O)N3CCSCC3)c(Cl)c2)c(=O)[nH]1	60	–
O=c1cnn(-c2ccc(S(=O)(=O)N3CCC(O)CC3)c(Cl)c2)c(=O)[nH]1	> 250	–
NS(=O)(=O)c1ccc(-n2ncc(=O)[nH]c2=O)cc1Cl	> 120	–
Cc1cc(-n2ncc(=O)[nH]c2=O)cc(C)c1S(=O)(=O)N1CCCC1	60	–
Cc1cc(-n2ncc(=O)[nH]c2=O)ccc1S(=O)(=O)N1CCOCC1	–	MEC [15]: 15 p.p.m.; minimal effective concentration [3]: 30 µg/mL; Plasma level [9]: 3.1 µg/mL; half-life [8]: 1.1 h; minimal effective concentration [4]: 15 µg/mL
Cc1cc(-n2ncc(=O)[nH]c2=O)cc(C)c1S(=O)(=O)N(C)C	60	–
CCN(C)S(=O)(=O)c1ccc(-n2ncc(=O)[nH]c2=O)cc1Cl	120	–
O=c1cnn(-c2ccc(S(=O)(=O)N3CCCCC3)c(Cl)c2)c(=O)[nH]1	250	–
Cc1cccc(-n2ncc(=O)[nH]c2=O)c1	–	MEC [16]: >120 p.p.m.

SMILES	minimal effective concentration [2] [µg/mL]	also measured
Cc1cc(-n2ncc(=O)[nH]c2=O)ccc1S(=O)(=O)N(C)C1CCCC1	> 120	–
NS(=O)(=O)c1ccc(NS(=O)(=O)c2ccc(-n3ncc(=O)[nH]c3=O)cc2)cc1	500	–
CN(C)S(=O)(=O)c1ccc(-n2ncc(=O)[nH]c2=O)cc1Cl	250	–
O=c1cnn(-c2ccc(S(=O)(=O)N3CCSC3)c(Cl)c2)c(=O)[nH]1	> 120	–
Cc1cc(-n2ncc(=O)[nH]c2=O)cc(Cl)c1S(=O)(=O)N(C)C	60	–
C=CCN(C)S(=O)(=O)c1ccc(-n2ncc(=O)[nH]c2=O)cc1C	120	–
Cc1cc(-n2ncc(=O)[nH]c2=O)cc(Cl)c1S(=O)(=O)N1CCOCC1	10	minimal effective concentration [3]: 60 µg/mL; Plasma level [9]: 0.38 µg/mL; half-life [8]: 1 h; minimal effective concentration [4]: 10 µg/mL
Cc1cc(-n2ncc(=O)[nH]c2=O)ccc1S(=O)(=O)N1CCN(C=O)CC1	500	–
CC(C)(C)CC(C)(C)NS(=O)(=O)c1ccc(-n2ncc(=O)[nH]c2=O)cc1	> 120	–
O=c1cnn(-c2ccc(S(=O)(=O)NC3CCCCC3)c(Cl)c2)c(=O)[nH]1	> 500	–
COc1ccc(NS(=O)(=O)c2c(C)cc(-n3ncc(=O)[nH]c3=O)cc2C)cc1	> 250	–
CN(C1CCCC1)S(=O)(=O)c1ccc(-n2ncc(=O)[nH]c2=O)cc1Cl	> 120	–
Cc1cc(Cl)cc(NS(=O)(=O)c2ccc(-n3ncc(=O)[nH]c3=O)cc2Cl)c1	> 250	–
O=c1cnn(-c2cc(Cl)c(Cl)c(Cl)c2)c(=O)[nH]1	4	–
Cc1ccc(NS(=O)(=O)c2ccc(-n3ncc(=O)[nH]c3=O)cc2Cl)cc1Cl	> 250	–
O=C1CCN(S(=O)(=O)c2ccc(-n3ncc(=O)[nH]c3=O)cc2Cl)CC1	> 250	–
CCOC(CN(CC(OCC)OCC)S(=O)(=O)c1ccc(-n2ncc(=O)[nH]c2=O)cc1Cl)OCC	250	–
CN(c1ccccc1)S(=O)(=O)c1ccc(-n2ncc(=O)[nH]c2=O)cc1Cl	> 250	–
O=c1cnn(-c2ccc(S(=O)(=O)N3CCOCC3)c(Cl)c2)c(=O)[nH]1	30	minimal effective concentration [3]: 120 µg/mL; Plasma level [9]: 1.9 µg/mL; half-life [8]: 2.1 h; minimal effective concentration [4]: 30 µg/mL
O=c1cnn(-c2ccc(S(=O)(=O)NC3CCCCCCC3)c(Cl)c2)c(=O)[nH]1	> 250	–
